PME-1 primary – PME-1 inhibitors via competitive probe labeling, primary screen, biochemical, fluorescence polarization, FP-Rh probe, HTS. recombinant PME-1. actives 0.53% (n = 320,000). Protein phosphatase methylesterase 1 (Homo sapiens), Q9Y570. inhibition, % at 5.9 µM. AID 2130, 2009;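 active means inhibition above the campaign mean of all compounds plus 3 SD, cut at about 26% in these data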;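 further: competitive labeling of PME-1 active site by serine hydrolase directed probe; 0% = PME-1 with DMSO and 100% = wells lacking PME-1 enzyme; inhibitors block probe labeling so polarization falls and inhibition rises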
Target sequence (Q9Y570 whole entry, looked up): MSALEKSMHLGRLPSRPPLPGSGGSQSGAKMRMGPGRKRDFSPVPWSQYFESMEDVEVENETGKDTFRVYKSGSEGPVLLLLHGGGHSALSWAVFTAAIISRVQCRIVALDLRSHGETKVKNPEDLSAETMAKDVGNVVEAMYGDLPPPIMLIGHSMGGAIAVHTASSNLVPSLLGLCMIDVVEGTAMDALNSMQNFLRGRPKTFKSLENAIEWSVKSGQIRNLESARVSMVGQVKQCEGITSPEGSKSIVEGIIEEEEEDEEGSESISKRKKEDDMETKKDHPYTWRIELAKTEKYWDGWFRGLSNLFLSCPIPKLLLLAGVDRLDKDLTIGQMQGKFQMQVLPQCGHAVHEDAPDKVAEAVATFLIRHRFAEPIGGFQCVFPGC
Fam108B inh – mouse Fam108B serine hydrolase inhibitors, primary screen, counter-screen for RBBP9 inhibitor project, biochemical, fluorescence polarization. AID 1947, 2009. inhibition, % at 9.51 µM. actives 0.33% (n = 300,000). recombinant Fam108B, FP-Rh probe fluorescence polarization;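 active means inhibition above the screen mean inhibition plus 3 SD, computed separately per campaign, cut at about 18% in these data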;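 further: inhibitors lower polarization as less probe binds the enzyme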
LYPLA1 counter – LYPLA1 inhibitors, primary screen, counter-screen for PME1 inhibitor project, biochemical, fluorescence polarization, FP-Rh probe ABPP; Acyl-protein thioesterase 1 (Homo sapiens), O75608; recombinant LYPLA1; inhibition, % at 5.9 µM; actives 0.16% (n = 320,000); AID 2174, 2009;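 active means inhibition above the mean of all tested compounds plus 3 SD, set per campaign, cut at about 14% in these data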;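 further: inhibitors block serine hydrolase probe labeling of LYPLA1 so polarization falls; 0% = enzyme with DMSO and 100% = wells lacking LYPLA1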
PAD4 FP inh – human PAD4 inhibitors, primary screen, biochemical, fluorescence polarization, 1536-well format. Protein-arginine deiminase type-4 (Homo sapiens), Q9UM07. recombinant PAD4, RCA probe fluorescence polarization. inhibition, % at 6.36 µM. actives 0.41% (n = 330,000);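 active means percent inhibition above a cutoff equal to the mean of all tested compounds plus 3 SD, cut at about 15% in these data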;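 further: 0% = PAD4 with RCA probe and DMSO and 100% = probe without PAD4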
RBBP9 inhibitor – human RBBP9 inhibitors, primary screen, biochemical, fluorescence polarization, FP-Rh probe, HTS; recombinant RBBP9; actives 0.2% (n = 220,000); Serine hydrolase RBBP9 (Homo sapiens), O75884; AID 1515, 2009; inhibition, % at 7.94 µM;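 active means inhibition above the campaign mean of all tested compounds plus 3 SD, cut at about 14% in these data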;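 further: plate controls were DMSO wells with RBBP9 for no effect and wells lacking RBBP9 protein for full effect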
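Test system: recombinant human RBBP9; Timing: 30 min then 45 min, 25 °C; Detection: fluorescence polarization; Control set: RBBP9 with DMSO as uninhibited control, no-protein wells as full inhibition; Compound dosing: one concentration, 7.94 µM nominal, 0.794% DMSO; Probe or stimulus: FP-Rh activity-based probe, 375 nM before mixing.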
LYPLA2 inh – LYPLA2 inhibitors, primary screen, counter-screen for PME1 inhibitor project, biochemical, fluorescence polarization, FP-Rh probe ABPP | AID 2177, 2009 | actives 0.38% (n = 320,000) | inhibition, % at 5.9 µM | recombinant LYPLA2;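 active means inhibition above the screen-wide mean plus 3 SD, limit set per campaign, cut at about 26% in these data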;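 further: 0% = LYPLA2 with DMSO and 100% = wells lacking LYPLA2 enzyme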
Target sequence (O95372 whole entry, looked up): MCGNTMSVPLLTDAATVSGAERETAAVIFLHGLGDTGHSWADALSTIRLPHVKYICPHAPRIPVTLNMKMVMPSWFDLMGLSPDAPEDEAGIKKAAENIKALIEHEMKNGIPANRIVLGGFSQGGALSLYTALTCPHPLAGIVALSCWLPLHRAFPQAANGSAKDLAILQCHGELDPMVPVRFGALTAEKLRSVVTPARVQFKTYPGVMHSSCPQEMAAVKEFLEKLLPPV
LYPLA2 confirm – LYPLA2 inhibitors, retest, confirmation, counter-screen for PME1 inhibitor project, biochemical, fluorescence polarization, FP-Rh probe ABPP; shares compounds with LYPLA2 inh; recombinant LYPLA2; inhibition, % at 5.9 µM; actives 72% (n = 1,100); AID 2232, 2010;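 active means mean inhibition across replicates above the hit cutoff set in the primary screen, cut at about 26% in these data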;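 further: blocked labeling of the enzyme by serine hydrolase FP-Rh probe lowers polarization; 0% = enzyme with DMSO and 100% = wells lacking LYPLA2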
LYPLA2 ABPP – LYPLA2 inhibitors in proteome, late-stage follow-up, gel-based competitive ABPP, fluorescence, assay provider. rhLYPLA2 in mouse brain proteome, gel ABPP FP-Rh. inhibition, % at 20 µM. shares compounds with LYPLA2 inh. AID 652029, 2013. actives 30% (n = 150);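 active means inhibition of LYPLA2 enzyme probe labeling above about 50%, limit read from the data; inactive means inhibition below that limit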;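 further: loss of FP-Rh probe labeling of the LYPLA2 gel band measured as band density; 0% = DMSO only control band and 100% = blank gel background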
Active calls of the source: *; · = no result given. Only some compounds are listed: those with a hit (about 1.3% of all), similar ones and a draw of the others.

SMILES	PME-1 primary	Fam108B inh	LYPLA1 counter	PAD4 FP inh	RBBP9 inhibitor	LYPLA2 inh	LYPLA2 confirm	others
Cc1cc(NC(=O)COC(=O)c2c(C)noc2C)ccc1Br	-6	-4	2	-1	-4	49*	53*
CC(C)/C=C/CN1CCC(Oc2ccc(C(=O)N3CCCC3)cc2)CC1	1	2	0	-4	·	60*	5
COc1cccc(NC(=O)COC(=O)c2c(C)nn(-c3ccccc3)c2C)c1	-11	·	-5	0	·	49*	42*
COC(=O)c1ccc(NC(=O)C(=O)N2CCN(C(=S)Nc3ccc(C)cc3)CC2)cc1	1	5	0	1	-15	48*	54*
COc1ccc(-n2c(SCc3ccc([N+](=O)[O-])cc3)nnc2-c2ccc(C)cc2)cc1	18	-5	0	-4	-10	0	·
Cc1nnsc1C(=O)N1CCCC(N2CCN(c3cccc(C(F)(F)F)c3)CC2)C1 (stereo not drawn)	-2	-4	4	-2	·	55*	56*	LYPLA2 ABPP=28
O=c1[nH]c(S)c(/C=C2\C=Nc3ccccc32)s1	5	18	4	-4	-1	0	·
C=CCSc1nc(C)c(CCCC)c(=O)[nH]1	0	-7	-4	3	0	-10	·
CCOc1cc(S(=O)(=O)N(Cc2ccccc2)Cc2ccccc2)c(OCC)cc1-n1cnnn1	·	·	·	·	-1	·	·
CC(=O)c1ccc(OCc2cc(C(=O)NC(C)c3cnn(C)c3)no2)cc1 (stereo not drawn)	-3	0	5	1	·	30*	22
CN(C)C(=O)N1CCC(C(=O)N2CCCC(C(=O)c3ccc(C(C)(C)C)cc3)C2)CC1 (stereo not drawn)	3	2	4	2	-7	34*	34*
CCOC(=O)c1sc(/N=C/N(C)C)nc1C	2	1	4	-1	-3	32*	2
N#C/C(=C\N1CCN(Cc2ccc3c(c2)OCO3)CC1)c1nc2ccccc2s1	-10	-7	11	-7	-2	50*	53*	LYPLA2 ABPP=40
O=C(c1ccc(CSc2nc3ccncc3[nH]2)cc1)N1CCN(c2cccc(Cl)c2)CC1	2	-1	-1	0	0	33*	31*
O=C1CCC/C(=N/NC(=O)c2ccc(CN3c4cccc5cccc(c45)S3(=O)=O)cc2)C1	0	7	-4	-1	-12	57*	67*
CCOc1ccc(C(=O)NC(=S)Nc2ccc(NC(=O)CC)cc2)cc1[N+](=O)[O-]	-2	-6	-2	0	-2	28*	27*
CCOc1ccc(CCNC(=O)c2cc(C)nc3ccccc23)cc1OCC	7	4	0	0	·	2	·
CCOC(=O)c1c(C)[nH]c2cc(Br)c(O)cc12	19	8	1	1	-6	0	·
CCOC(=O)N1CCN(c2ncnc3c2[nH]c2ccc(F)cc23)CC1	8	0	-1	-2	-2	-3	·
Cc1ccc(/C(O)=C2\C(=O)C(=O)N(Cc3cccnc3)C2c2ccccc2[N+](=O)[O-])cc1 (stereo not drawn)	-6	6	2	4	-7	-1	·
COc1cc(C=NNC(=O)C(NC(=O)c2ccccc2)c2n[nH]c(=O)c3ccccc23)ccc1OCC(N)=O (stereo not drawn)	·	·	·	·	·	·	·	LYPLA2 ABPP=61*
Cn1c(C(O)C(O)c2ccccc2)nc2ccccc21 (stereo not drawn)	3	2	4	-2	1	4	·
CC(=O)c1ccc(N2CCN(C(=O)CCCn3c(=O)[nH]c4ccsc4c3=O)CC2)cc1	-5	-3	8	3	·	51*	56*	LYPLA2 ABPP=16
O=C(COc1cc2oc(=O)cc(-c3ccccc3)c2cc1Cl)NCC1CCC(C(=O)O)CC1 (stereo not drawn)	7	-1	-1	0	·	42*	37*
COC(=O)Cn1c(=NC(=O)c2ccc(S(=O)(=O)N3CCOCC3)cc2)sc2cc(S(N)(=O)=O)ccc21	2	-7	13	-4	·	0	·
SMILES	PME-1 primary	Fam108B inh	LYPLA1 counter	PAD4 FP inh	RBBP9 inhibitor	LYPLA2 inh	LYPLA2 confirm	others
COc1ccc(Nc2nnc(SC(C(=O)Nc3cc(C)ccc3C)c3ccccc3)s2)cc1 (stereo not drawn)	0	5	-3	-2	-5	0	·
CCCCN1CC(=O)N2Cc3[nH]c4ccccc4c3C[C@H]2C1=O	0	1	2	-1	·	39*	27*
O=C(C1CCN(S(=O)(=O)Cc2ccccc2)CC1)N1CCN(c2ncccn2)CC1	-1	1	2	0	-4	6	·
O=C(OCCN=C1NS(=O)(=O)c2ccccc21)c1ccccc1F	1	-3	-1	-8	·	0	·
Cc1cccc(Nc2ccc([N+](=O)[O-])cc2C(=O)O)c1	12	3	-2	-5	-4	36*	43*
Cc1cc(N2C(=O)C(O)=C(C(=O)c3ccco3)C2c2ccccc2F)no1 (stereo not drawn)	6	1	-3	-9	·	-3	·
CCN1CCN(c2ccc(S(=O)(=O)N3CCOCC3)cc2NC(=O)CCC(C)C)CC1	-3	1	2	5	·	0	·
Cn1c(=O)oc2cc(S(=O)(=O)N3CCC(C(=O)N4CCN(c5ccc(F)cc5)CC4)CC3)ccc21	-1	0	-2	-3	·	44*	39*
CC(=O)NCCC1CCN(C(=O)C2CCC(=O)N(C3CCCC3)C2)CC1 (stereo not drawn)	-3	-2	-3	1	·	-3	·
Cn1c(=O)c2c(ncn2CC(=O)N/N=C/C(Cl)=C/c2ccccc2)n(C)c1=O	3	0	8	-1	-7	32*	22
CN(C)S(=O)(=O)N1CCc2ccc(NC(=O)c3ccc(C(F)(F)F)cc3)cc2C1	-2	-2	-3	0	·	-2	·
COc1ccc(N2CCN(C(=O)CN(C)S(=O)(=O)c3ccc4c(c3)c(=O)n(C)c(=O)n4C)CC2)cc1	3	4	6	-3	-3	61*	51*	LYPLA2 ABPP=14
CCc1ccc(C(=O)N2CCC(c3nc4ccccc4s3)CC2)cc1	2	-1	0	-1	-2	49*	39*
